The target of data set [1] is T1, ACVR1 (ALK2) (Homo sapiens, UniProt Q04771).
T1 sequence (Q04771 21-509): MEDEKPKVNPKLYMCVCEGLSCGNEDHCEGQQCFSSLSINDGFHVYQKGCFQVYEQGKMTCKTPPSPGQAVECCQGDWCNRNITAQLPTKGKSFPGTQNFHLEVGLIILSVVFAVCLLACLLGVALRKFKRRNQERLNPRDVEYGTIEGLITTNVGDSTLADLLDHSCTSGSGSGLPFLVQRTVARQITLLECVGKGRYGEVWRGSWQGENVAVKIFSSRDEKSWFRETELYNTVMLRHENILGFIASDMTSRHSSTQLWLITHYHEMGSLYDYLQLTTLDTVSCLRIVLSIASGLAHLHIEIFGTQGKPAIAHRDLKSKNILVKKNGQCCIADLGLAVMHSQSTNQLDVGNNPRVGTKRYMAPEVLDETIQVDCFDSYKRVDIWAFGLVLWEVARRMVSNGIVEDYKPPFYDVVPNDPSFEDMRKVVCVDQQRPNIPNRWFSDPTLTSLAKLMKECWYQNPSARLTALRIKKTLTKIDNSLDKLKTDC
The data set can be described thus: ThermoFisher SelectScreen LanthaScreen assay. The data set is classed as binding. The following applies: ALK2, text. For orientation: TR-FRET usually uses a lanthanide donor and a delayed reading to cut background.

Data set [2] deals with ACVRL1 (ALK1) (Homo sapiens, UniProt P37023). The data set can be described thus: ThermoFisher SelectScreen LanthaScreen assay. The data set is classed as binding. Conditions: ALK1, text.
ACVRL1 (ALK1), sequence (P37023 22-503): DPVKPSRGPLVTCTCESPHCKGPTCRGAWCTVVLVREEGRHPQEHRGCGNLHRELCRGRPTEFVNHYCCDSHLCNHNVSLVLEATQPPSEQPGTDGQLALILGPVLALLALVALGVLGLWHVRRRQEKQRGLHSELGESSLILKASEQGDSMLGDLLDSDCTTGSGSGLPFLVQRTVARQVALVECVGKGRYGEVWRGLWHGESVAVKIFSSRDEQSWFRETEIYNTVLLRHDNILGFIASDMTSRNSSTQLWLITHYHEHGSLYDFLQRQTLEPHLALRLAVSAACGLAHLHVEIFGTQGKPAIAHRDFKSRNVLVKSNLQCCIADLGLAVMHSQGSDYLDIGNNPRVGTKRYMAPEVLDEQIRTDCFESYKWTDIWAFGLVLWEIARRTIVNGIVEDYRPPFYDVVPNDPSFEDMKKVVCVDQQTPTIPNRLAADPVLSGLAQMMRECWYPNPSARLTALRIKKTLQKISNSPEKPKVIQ
The target in data set [3] is ACVR2B (Homo sapiens, UniProt Q13705). Kind of data set: ThermoFisher SelectScreen LanthaScreen assay. It is filed as binding. The following applies: N/A = not active. The essentials: (§1)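 Outsourced kinase profiling in TR-FRET binding format, measuring displacement of a tight-binding tracer from the kinase by test compound. IC50 reported.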
ACVR2B, sequence (Q13705 19-512): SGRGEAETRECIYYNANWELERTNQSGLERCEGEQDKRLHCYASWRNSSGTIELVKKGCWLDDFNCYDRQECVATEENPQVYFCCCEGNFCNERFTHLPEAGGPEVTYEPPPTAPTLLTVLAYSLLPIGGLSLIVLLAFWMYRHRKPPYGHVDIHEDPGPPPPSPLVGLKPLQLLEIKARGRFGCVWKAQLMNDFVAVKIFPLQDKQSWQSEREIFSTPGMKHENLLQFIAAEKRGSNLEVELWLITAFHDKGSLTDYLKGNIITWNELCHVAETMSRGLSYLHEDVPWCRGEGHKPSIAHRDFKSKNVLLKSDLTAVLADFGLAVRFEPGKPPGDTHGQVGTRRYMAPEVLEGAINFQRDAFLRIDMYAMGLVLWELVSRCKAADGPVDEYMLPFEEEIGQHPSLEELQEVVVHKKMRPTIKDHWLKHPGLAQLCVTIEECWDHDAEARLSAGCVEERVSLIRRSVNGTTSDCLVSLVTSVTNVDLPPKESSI
Data set [4] addresses BMPR1B (ALK6) (Homo sapiens, UniProt O00238). Kind of data set: ThermoFisher SelectScreen LanthaScreen assay. It is filed as binding. Conditions: for selectivity: ALK6 vs BMPR2.
Data set [5] addresses T2, ACVR1B (ALK4) (Homo sapiens, UniProt P36896).
T2 sequence (P36896 24-505): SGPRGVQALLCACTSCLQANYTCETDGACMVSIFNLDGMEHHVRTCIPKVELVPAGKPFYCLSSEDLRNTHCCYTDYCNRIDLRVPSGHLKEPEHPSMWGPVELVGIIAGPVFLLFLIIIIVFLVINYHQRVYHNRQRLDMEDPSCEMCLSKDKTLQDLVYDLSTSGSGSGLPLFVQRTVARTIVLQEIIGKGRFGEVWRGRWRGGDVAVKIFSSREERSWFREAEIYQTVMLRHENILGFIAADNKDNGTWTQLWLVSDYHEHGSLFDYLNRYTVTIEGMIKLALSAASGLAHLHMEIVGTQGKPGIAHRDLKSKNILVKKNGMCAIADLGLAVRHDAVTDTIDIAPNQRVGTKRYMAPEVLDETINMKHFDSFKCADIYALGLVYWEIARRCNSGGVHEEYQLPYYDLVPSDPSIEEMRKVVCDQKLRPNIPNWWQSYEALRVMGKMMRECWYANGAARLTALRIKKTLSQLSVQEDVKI
The data set can be described thus: ThermoFisher SelectScreen Z’-LYTE assay. Conditions: N/A = not active. It is filed as biochemical.

Data set [6] has as its target T3, BMPR2 kinase domain (Homo sapiens, UniProt Q13873).
T3 sequence (Q13873 188-517): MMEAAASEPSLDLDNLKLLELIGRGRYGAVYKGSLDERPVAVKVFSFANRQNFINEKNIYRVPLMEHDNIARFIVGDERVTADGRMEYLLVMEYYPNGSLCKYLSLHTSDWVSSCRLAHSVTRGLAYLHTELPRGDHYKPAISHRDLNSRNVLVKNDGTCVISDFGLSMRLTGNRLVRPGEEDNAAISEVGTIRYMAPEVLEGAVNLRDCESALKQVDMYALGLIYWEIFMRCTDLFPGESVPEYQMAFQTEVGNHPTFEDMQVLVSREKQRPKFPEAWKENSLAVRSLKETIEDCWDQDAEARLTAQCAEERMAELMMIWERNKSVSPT
The data set can be described thus: Thermal shift assay. The data set is classed as binding. The following applies: 50 μM compound; BMPR2 alone Tm 52.1 °C. An outline of the steps:
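Purified BMPR2 kinase domain (1 μg) in 50 mM Tris–HCl pH 7.5, 150 mM NaCl with 50 μM test compound and 5× SYPRO Orange. Heated 20 to 95 °C, fluorescence read every 10 s. Tm taken from the unfolding curve; three technical replicates averaged.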

For data set [7], the target named is TGFBR2 (Homo sapiens, UniProt P37173). The data set can be described thus: ThermoFisher SelectScreen LanthaScreen assay. The data set is classed as binding.
TGFBR2, sequence (P37173 23-567): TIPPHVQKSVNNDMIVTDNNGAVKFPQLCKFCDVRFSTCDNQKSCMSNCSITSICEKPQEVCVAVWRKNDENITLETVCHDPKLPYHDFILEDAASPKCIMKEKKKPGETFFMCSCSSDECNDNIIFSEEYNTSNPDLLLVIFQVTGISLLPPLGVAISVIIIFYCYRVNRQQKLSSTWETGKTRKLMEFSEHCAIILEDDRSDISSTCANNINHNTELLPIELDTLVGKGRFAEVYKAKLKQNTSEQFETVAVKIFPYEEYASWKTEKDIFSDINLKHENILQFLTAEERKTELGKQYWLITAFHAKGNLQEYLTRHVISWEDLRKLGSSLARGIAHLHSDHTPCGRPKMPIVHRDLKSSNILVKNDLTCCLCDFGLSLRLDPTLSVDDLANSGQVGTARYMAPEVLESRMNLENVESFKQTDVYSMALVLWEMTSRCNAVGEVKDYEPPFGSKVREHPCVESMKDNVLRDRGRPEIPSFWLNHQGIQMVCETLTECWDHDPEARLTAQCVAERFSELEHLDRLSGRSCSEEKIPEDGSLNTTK
Data set [8] has as its target BMPR1A (ALK3) (Homo sapiens, UniProt P36894). The data set can be described thus: ThermoFisher SelectScreen LanthaScreen assay. The following applies: for selectivity: ALK3 vs BMPR2. The data set is classed as binding.
The target of data set [9] is T4, TGFBR1 (ALK5) (Homo sapiens, UniProt P36897).
T4 sequence (P36897 34-503): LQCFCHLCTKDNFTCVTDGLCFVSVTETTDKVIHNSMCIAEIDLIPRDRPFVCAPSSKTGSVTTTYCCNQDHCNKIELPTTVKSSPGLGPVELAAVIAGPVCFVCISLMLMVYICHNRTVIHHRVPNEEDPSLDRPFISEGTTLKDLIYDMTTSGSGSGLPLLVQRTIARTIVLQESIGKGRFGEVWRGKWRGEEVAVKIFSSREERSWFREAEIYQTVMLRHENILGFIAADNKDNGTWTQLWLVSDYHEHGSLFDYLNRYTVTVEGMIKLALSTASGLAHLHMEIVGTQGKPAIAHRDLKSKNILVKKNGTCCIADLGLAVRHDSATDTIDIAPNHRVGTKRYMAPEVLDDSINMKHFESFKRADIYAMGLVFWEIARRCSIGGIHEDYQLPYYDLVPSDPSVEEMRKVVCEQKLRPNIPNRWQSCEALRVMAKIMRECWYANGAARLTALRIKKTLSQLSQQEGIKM
Kind of data set: ThermoFisher SelectScreen LanthaScreen assay. The data set is classed as binding. Conditions: for selectivity: ALK5 vs BMPR2.

Data set [10] addresses ACVR2A (Homo sapiens, UniProt P27037). Kind of data set: ThermoFisher SelectScreen LanthaScreen assay. The data set is classed as binding. Conditions: N/A = not active. The essentials: as §1
Data set [11] has as its system pSMAD1/5 in human umbilical vein endothelial cells (HUVECs). The data set can be described thus: pSMAD1/5 Western blot, BMP9-stimulated HUVECs. The data set is classed as cell-based. The following applies: 25 μM, 30 min pretreatment, 0.5 ng/mL BMP9 15 min. The essentials: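 HUVECs, about 3 × 10^5 per well, starved overnight in Kaighn's F-12 with 0.5% FBS and 30 μg/mL endothelial cell growth supplement. Pretreated with inhibitors for 30 min, then given 0.5 ng/mL BMP9 for 15 min. Lysed with protease and phosphatase inhibitors. SDS-PAGE immunoblot for pSMAD1/5, SMAD1, SMAD5 and GAPDH, with densitometry. n = 3 biological replicates; one-way ANOVA with Tukey post hoc test.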
In general terms: In western blotting, separated proteins are transferred to a membrane and probed.

Data set [12] is described as follows: Metabolic stability in human liver microsomes. It is filed as in vitro ADME. The following applies: compared with analogue (CDD-1115 for CDD-1281, CDD-1431 for CDD-1653). The essentials: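 Human liver microsomes (0.5 mg protein/mL) incubated at 37 °C with test compound (2.0 μM) and NADPH cofactor (1.0 mM). Samples taken at 0, 30 and 60 min, in duplicate. […] Half-life was compared with that of the paired structural analogue.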
A general note: Liver microsomes are vesicles of endoplasmic reticulum, rich in cytochrome P450 enzymes.

For data set [13], the target named is T5, BMPR2 (Homo sapiens, UniProt Q13873).
T5 sequence (Q13873 27-1038): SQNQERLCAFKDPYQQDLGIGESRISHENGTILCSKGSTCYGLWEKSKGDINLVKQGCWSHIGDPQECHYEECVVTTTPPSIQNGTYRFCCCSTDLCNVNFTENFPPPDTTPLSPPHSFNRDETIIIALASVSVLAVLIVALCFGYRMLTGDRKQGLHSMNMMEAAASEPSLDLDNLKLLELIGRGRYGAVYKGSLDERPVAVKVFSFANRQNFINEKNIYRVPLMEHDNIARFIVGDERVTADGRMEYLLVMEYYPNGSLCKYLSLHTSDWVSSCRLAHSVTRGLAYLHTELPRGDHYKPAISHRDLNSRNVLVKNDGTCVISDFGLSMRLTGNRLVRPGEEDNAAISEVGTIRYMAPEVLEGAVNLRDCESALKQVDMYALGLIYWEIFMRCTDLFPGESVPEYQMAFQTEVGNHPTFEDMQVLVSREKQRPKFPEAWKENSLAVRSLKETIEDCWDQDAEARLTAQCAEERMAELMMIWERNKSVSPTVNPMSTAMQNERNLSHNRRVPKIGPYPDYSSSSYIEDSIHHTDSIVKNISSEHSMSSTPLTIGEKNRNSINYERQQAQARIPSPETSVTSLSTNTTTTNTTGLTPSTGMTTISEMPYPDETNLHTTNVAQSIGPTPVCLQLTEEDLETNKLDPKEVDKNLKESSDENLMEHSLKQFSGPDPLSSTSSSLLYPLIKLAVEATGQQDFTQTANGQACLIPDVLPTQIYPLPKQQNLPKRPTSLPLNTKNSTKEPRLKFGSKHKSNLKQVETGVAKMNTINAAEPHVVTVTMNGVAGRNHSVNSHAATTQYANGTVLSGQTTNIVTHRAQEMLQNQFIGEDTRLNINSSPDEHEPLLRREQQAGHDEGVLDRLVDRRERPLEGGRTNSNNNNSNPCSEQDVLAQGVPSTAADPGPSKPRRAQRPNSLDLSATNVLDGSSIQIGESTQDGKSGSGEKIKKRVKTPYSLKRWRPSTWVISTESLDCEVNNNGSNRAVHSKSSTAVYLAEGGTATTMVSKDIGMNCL
Kind of data set: ThermoFisher SelectScreen LanthaScreen assay. It is filed as binding. Conditions: than CDD-1115.

Data set [14] is described as follows: Metabolic stability in mouse liver microsomes. It is filed as in vitro ADME. The following applies: compared with analogue (CDD-1115 for CDD-1281, CDD-1431 for CDD-1653).

Each structure is given as a SMILES string.

BMPR1A (ALK3), sequence (P36894 24-532): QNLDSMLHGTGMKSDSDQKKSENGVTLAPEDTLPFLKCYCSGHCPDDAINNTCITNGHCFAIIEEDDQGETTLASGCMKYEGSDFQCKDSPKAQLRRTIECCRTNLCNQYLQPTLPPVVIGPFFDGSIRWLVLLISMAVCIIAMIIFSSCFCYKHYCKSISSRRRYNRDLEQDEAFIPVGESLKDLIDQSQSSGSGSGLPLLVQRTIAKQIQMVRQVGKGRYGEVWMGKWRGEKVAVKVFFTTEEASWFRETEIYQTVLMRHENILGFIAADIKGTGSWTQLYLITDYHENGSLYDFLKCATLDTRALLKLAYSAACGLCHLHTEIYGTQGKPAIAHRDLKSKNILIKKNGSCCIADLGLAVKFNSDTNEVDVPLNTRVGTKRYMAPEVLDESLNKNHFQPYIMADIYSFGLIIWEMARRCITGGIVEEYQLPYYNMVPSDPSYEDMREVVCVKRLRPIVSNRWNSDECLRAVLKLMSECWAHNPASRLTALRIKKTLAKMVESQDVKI
BMPR1B (ALK6), sequence (O00238 14-502): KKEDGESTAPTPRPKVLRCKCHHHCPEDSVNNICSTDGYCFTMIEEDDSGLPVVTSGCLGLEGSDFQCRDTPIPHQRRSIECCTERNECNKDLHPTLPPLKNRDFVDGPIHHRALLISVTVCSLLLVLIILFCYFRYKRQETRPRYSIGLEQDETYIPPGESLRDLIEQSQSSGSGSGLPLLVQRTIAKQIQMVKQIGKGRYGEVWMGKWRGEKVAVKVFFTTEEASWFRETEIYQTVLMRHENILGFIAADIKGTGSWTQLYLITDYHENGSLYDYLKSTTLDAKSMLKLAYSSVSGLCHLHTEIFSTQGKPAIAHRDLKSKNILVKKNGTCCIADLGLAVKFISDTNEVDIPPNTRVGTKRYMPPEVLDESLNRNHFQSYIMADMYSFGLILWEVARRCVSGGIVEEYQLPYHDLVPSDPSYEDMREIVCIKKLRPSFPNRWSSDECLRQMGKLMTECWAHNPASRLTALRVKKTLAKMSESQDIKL
ACVR2A, sequence (P27037 20-513): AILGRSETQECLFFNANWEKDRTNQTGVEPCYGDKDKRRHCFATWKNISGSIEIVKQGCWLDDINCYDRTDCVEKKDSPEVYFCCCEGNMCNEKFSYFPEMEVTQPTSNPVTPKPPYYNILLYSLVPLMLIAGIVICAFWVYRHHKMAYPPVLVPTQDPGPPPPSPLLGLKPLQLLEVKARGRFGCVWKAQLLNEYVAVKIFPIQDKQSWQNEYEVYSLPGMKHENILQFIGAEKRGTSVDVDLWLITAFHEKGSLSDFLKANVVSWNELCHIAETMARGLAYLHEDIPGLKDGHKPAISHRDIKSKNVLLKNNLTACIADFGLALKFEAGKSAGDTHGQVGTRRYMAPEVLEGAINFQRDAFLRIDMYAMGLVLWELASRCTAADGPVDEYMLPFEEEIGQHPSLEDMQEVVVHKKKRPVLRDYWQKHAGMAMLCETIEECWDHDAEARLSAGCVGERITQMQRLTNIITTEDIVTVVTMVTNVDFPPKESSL

Turning to `CNC(=O)[C@@H]1CC[C@@H](n2c(-c3ccc4cnccc4c3)nc3ccc(C(=O)NCc4cccc(C(N)=O)c4)cc32)C1` [CDD-1115, N-(3-Carbamoylbenzyl)-2-(isoquinolin-6-yl)-1-((1R,3R)-3-(methylcarbamoyl)cyclopentyl)-1H-benzo[d]imidazole-6-carboxamide], the “selectivity over BMPR2” value in data set [1] is > 100 fold; in data set [2], > 100 fold; in data set [4] (ALK6, text), > 555 fold; in [7] (TGFBR2, text), > 555 fold; in data set [8] (ALK3, text), > 555 fold; in [9] (ALK5, text), > 555 fold. The IC50 result is “inactive” in data set [3], “inactive” in data set [5], > 1 µM in data set [7] and “inactive” in [10]. For the same molecule, the selectivity in data set [4], in data set [7] (TGFBR2 vs BMPR2), in data set [8] and in data set [9] was >555× each time. The “melting temperature (Tm)” value in data set [6] turned out to be 67.8 °C.
Regarding `NC(=O)c1cccc(CNC(=O)c2ccc3nc(-c4ccc5cnccc5c4)n(C4CCCC4)c3c2)c1` [CDD-1281, N-(3-Carbamoylbenzyl)-1-cyclopentyl-2-(isoquinolin-6-yl)-1H-benzo[d]imidazole-6-carboxamide], the “phosphorylation of SMAD1/5 (pSMAD1/5)” value in [11] is “significantly decreased”. The selectivity in data set [4], in [8] and in data set [9] was >830× each time. For the same molecule, in data set [12], the “fold increase of half-life in HLM” value was found to be 11.0 fold. Further, in [13], the “fold higher potency (IC50)” value amounted to 1.5 fold. For the same molecule, the “fold increase of half-life in MLM” value in [14] is 3.5 fold.

As usually defined, the IC50 is the concentration at which inhibition is half-maximal. A higher IC50 goes with weaker potency in that assay.
